These results are taken from ChEMBL document CHEMBL1158730, “Sesquiterpenoids from Pulicaria canariensis and their cytotoxic activities” (J Nat Prod, 2005).

Each structure is given as a SMILES string. Calls of active or inactive are those of the source. The rule behind the calls is not given here.

Holding throughout (format): functional, cell-based
In assay [1] the test system is HL-60. In words: Cytotoxicity against human HL60 cells by MTT assay. In a few lines:
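HL-60 cells grown in suspension in RPMI-1640 with 10% heat-inactivated FBS, penicillin 100 units/mL and streptomycin 100 μg/mL, at 37 °C in humidified 95% air/5% CO2. Density kept below 1 × 10^6 cells/mL. Viability read by MTT; IC50 (μM) given as mean ± spread.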

Assay [2] relates to HL-60. In words: Induction of apoptosis in human HL60 cells assessed as nuclear chromatin condensation by Hoechst 33258 based fluorescent microscopy. In a few lines:
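HL-60 cells cultured 12 h without or with the indicated doses, then stained with Hoechst 33258. Condensed/fragmented chromatin scored by fluorescence microscopy as the percentage of apoptotic cells. Etoposide 10 μM as positive control. Points are the average (±SE) of triplicates from a representative experiment.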

For assay [3], the system named is HL-60. Kind of assay: Induction of apoptosis in human HL60 cells assessed as accumulation […] at 30 uM after 12 hrs by flow cytometry. Summed up:
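HL-60 cells incubated at 30 μM for 12 h. DNA content analysed by flow cytometry to follow the diploid-to-hypodiploid shift and the cell-cycle phase distribution.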
In general terms: In flow cytometry, cells or beads pass a laser one at a time.

For assay [4], the system named is HL-60. Kind of assay: Induction of apoptosis in human HL60 cells assessed as activation of caspase 3 after 12 hrs. In a few lines:
(§1)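 HL-60 cells exposed to increasing concentrations for 12 h, then harvested. Cytosolic or total lysates assayed with colorimetric substrates, DEVD-pNA for caspase-3 and IETD-pNA for caspase-8. Activity expressed as x-fold over untreated control. A representative experiment run in duplicate.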

Assay [5] concerns HL-60. In words: Induction of apoptosis in human HL60 cells assessed as activation of caspase 8 at after 12 hrs. In a few lines: as §1
In assay [6] the test system is HL-60. In words: Induction of apoptosis in human HL60 cells assessed as cleavage of PARP-1 after 12 hrs by Western blot analysis. In a few lines:
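HL-60 cells treated for 12 h at the indicated concentrations. Total lysates immunoblotted with a PARP-1 monoclonal antibody that detects the native 116 kDa and cleaved 85 kDa forms. Etoposide 10 μM served as positive control.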

`C=C1CC/C=C(/COC(C)=O)C[C@@H](OC(C)=O)[C@H](C(C)C)[C@H](OC(C)=O)C1=O` [TRIACETOXY PULICANONE]: half-maximal inhibition in assay [1] (IC50) required 20 µM. In addition, the Activity entry in assay [2] was “Dose-dependent effect”. In addition, the outcome in assay [3], in assay [4], in assay [5] and in assay [6] was Active.
In the case of `C=C1CC[C@@H](C(C)C)[C@H]2[C@@H]1CC[C@@H]2C(=O)CO` [PULIOPLOPANONE A], it took 242 µM to reach half-maximal inhibition in assay [1] (IC50).
The same measure, in the same setting: then `CC(=O)O[C@@H]1/C=C(\C)CC[C@H]2O[C@@]2(C=O)C[C@@H](OC(C)=O)[C@@H]1C(C)C` [PULICANARAL A], with 115 µM.
Same read-out and setting: for `CC(=O)O[C@H]1[C@@H](C(C)C)[C@H](OC(C)=O)C[C@]2(C=O)O[C@@H]2CC[C@@]2(C)O[C@@H]12` [PULICANARAL B] the value was 264 µM; for `CC(=O)OC/C1=C/CC[C@@]2(C)O[C@@H]2[C@@H](OC(C)=O)[C@@H](C(C)C)[C@H](OC(C)=O)C1`, 298 µM.
